Each block holds one molecule with its values, some of them ahead of it.
How the values were obtained:
[1] = Cytotoxicity against human HuH7 cells assessed as inhibition of cell viability at 10 uM after 3 days by CellTiter 96 assay; assay type: cell-based, Huh-7; conditions: read-out: INH
In short: (§1)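 Replicon cells plated at 6 X 10^3 per well and treated the next day with compound in DMSO, DMSO alone or nothing for three days at 37 °C/5% CO2. Viability measured by CellTiter 96 AQueous One, absorbance 450 nm. Percent inhibition is the average of triplicate wells.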

[2] = test system: Hepatitis C virus; assay: Antiviral activity against HCV genotype 1b infected in human Huh7 cells at 10 uM after 3 days by luciferase reporter gene assay; assay type: functional, Hepacivirus hominis; conditions: Huh-7, 72 h
In short: (§2)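 Subgenomic luciferase replicon cells seeded at 6 X 10^3 per well. Next day, medium containing compound in DMSO, or DMSO alone, was added. After three days, luciferase read with ViViRen live-cell substrate. Percent inhibition is the triplicate average; 2mA served as control in single-dose runs.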

[3] = test system: Hepatitis C virus; assay: Antiviral activity against HCV genotype 1b infected in human Huh7 cells at 1 uM after 3 days by luciferase reporter gene assay; assay type: functional, Hepacivirus hominis; conditions: Huh-7, 72 h; in short: as §2
[4] = Cytotoxicity against human HuH7 cells assessed as inhibition of cell viability at 1 uM after 3 days by CellTiter 96 assay; assay type: cell-based, Huh-7; conditions: read-out: INH; in short: as §1
[5] = test system: Hepatitis C virus; assay: Antiviral activity against HCV genotype 1b infected in human Huh7 cells after 3 days by luciferase reporter gene assay; assay type: functional, cell-based, Hepacivirus hominis; conditions: Huh-7, 72 h
[6] = Cytotoxicity against human HuH7 cells assessed as inhibition of cell viability after 3 days by CellTiter 96 assay
[7] = Therapeutic index, ratio of CC50 for human HuH7 cells to EC50 for HCV genotype 1b infected in human Huh7 cells

Compound: O=C(/C=C/c1cccnc1)NO
cytotoxicity at 72 h, 10 µM [1]: 2%
inhibition at 10 µM [2]: 40%

Compound: O=C(NO)c1cc2ccccc2n1Cc1ccccc1
cytotoxicity at 72 h, 10 µM [1]: 28%
inhibition at 10 µM [2]: 82%

Compound: COC(=O)/C=C/c1ccc(C(F)(F)F)cc1
cytotoxicity at 72 h, 10 µM [1]: 1%
inhibition at 10 µM [2]: 0%

Compound: N#Cc1ccc(/C=C/C(=O)NO)cc1
cytotoxicity at 72 h, 10 µM [1]: 18%
inhibition at 1 µM [3]: 45%
inhibition at 10 µM [2]: 99%
cytotoxicity at 72 h, 1 µM [4]: 16%

Compound: O=C(NO)c1cn(Cc2ccccc2)c2ccccc12
cytotoxicity at 72 h, 10 µM [1]: 92%
inhibition at 10 µM [2]: 99%

Compound: NC(=O)/C=C/c1ccc(C(F)(F)F)cc1
cytotoxicity at 72 h, 10 µM [1]: 1%
inhibition at 10 µM [2]: 6%

EC50 [5]: 210 nM
Compound: COc1cc(NC(=O)CCCCCCC(=O)NO)ccc1-c1cnco1
CC50 at 72 h [6]: 2600 nM
selectivity ratio ([7]; HuH7 cells): 12

Compound: O=C(/C=C/c1ccncc1)NO
cytotoxicity at 72 h, 10 µM [1]: 0%
inhibition at 10 µM [2]: 20%

Compound: Cc1[nH]c2ccccc2c1CCNCc1ccc(/C=C/C(=O)NO)cc1 [PANOBINOSTAT]
CC50 at 72 h [6]: 3.5 nM

Compound: O=C(NO)c1sc2ccccc2c1Sc1ccccc1
cytotoxicity at 72 h, 10 µM [1]: 4%
inhibition at 10 µM [2]: 8%

Compound: O=C(C=C(c1ccccc1)c1ccccc1)NO
cytotoxicity at 72 h, 10 µM [1]: 4%
inhibition at 10 µM [2]: 64%

Compound: O=C(NO)c1cc2ccccc2n1-c1ccccc1
cytotoxicity at 72 h, 10 µM [1]: 15%
inhibition at 10 µM [2]: 41%

Compound: CS(=O)(=O)c1ccc(/C=C/C(=O)NO)cc1
cytotoxicity at 72 h, 10 µM [1]: 0%
inhibition at 1 µM [3]: 30%
inhibition at 10 µM [2]: 93%
cytotoxicity at 72 h, 1 µM [4]: 0%

EC50 [5]: 3200 nM
Compound: C/C(=C\C(=O)NO)c1ccccc1
CC50 at 72 h [6]: 59000 nM
selectivity ratio ([7]; HuH7 cells): 18

Compound: O=C(/C=C/c1ccccc1C(F)(F)F)NO
cytotoxicity at 72 h, 10 µM [1]: 5%
inhibition at 10 µM [2]: 40%

Compound: CN1CCc2c(c3ccccc3n2Cc2ccc(C(=O)NO)cc2)C1 [TUBASTATIN A]
cytotoxicity at 72 h, 10 µM [1]: 70%
inhibition at 10 µM [2]: 97%

EC50 [5]: 540 nM
Compound: O=C(/C=C/c1c(F)cc(C(F)(F)F)cc1F)NO
CC50 at 72 h [6]: 12000 nM
selectivity ratio ([7]; HuH7 cells): 22

Compound: O=C(CCc1ccc(C(F)(F)F)cc1)NO
cytotoxicity at 72 h, 10 µM [1]: 0%
inhibition at 10 µM [2]: 35%

EC50 [5]: 1100 nM
Compound: O=C(/C=C/c1ccc(C(F)(F)F)cc1Cl)NO
CC50 at 72 h [6]: 15000 nM
selectivity ratio ([7]; HuH7 cells): 14

EC50 [5]: 1400 nM
Compound: Nc1ccccc1NC(=O)c1ccc(CNC(=O)OCc2cccnc2)cc1 [ENTINOSTAT]
CC50 at 72 h [6]: 5100 nM
selectivity ratio ([7]; huh-7): 4

EC50 [5]: 450 nM
Compound: O=C(/C=C/c1ccc([N+](=O)[O-])cc1)NO
CC50 at 72 h [6]: 29000 nM
selectivity ratio ([7]; HuH7 cells): 64

Compound: Nc1ccccc1NC(=O)/C=C/c1ccc(C(F)(F)F)cc1
cytotoxicity at 72 h, 10 µM [1]: 82%
inhibition at 10 µM [2]: 94%

EC50 [5]: 1400 nM
Compound: O=C(NO)c1sc2ccccc2c1[S+]([O-])c1ccccc1 (centres undefined)
CC50 at 72 h [6]: > 50000 nM
selectivity ratio ([7]; HuH7 cells): > 36

EC50 [5]: 5400 nM
Compound: O=C(NO)c1ccc(C(F)(F)F)cc1
CC50 at 72 h [6]: > 100000 nM
selectivity ratio ([7]; HuH7 cells): > 18

Compound: O=C(NO)c1cc2ccccc2[nH]1
cytotoxicity at 72 h, 10 µM [1]: 7%
inhibition at 10 µM [2]: 45%

EC50 [5]: 140 nM
Compound: O=C(/C=C/c1ccc(C(F)(F)F)cc1)NO
CC50 at 72 h [6]: 25000 nM
selectivity ratio ([7]; HuH7 cells): 178

— ChEMBL document CHEMBL3392986, “Hydroxamic acids block replication of hepatitis C virus” (J Med Chem, 2015)
